The source made the active and inactive calls. The calls are words filed in the database; no cut-off is given here.
Columns and labels:
HUVEC [1] = test: Increase in wound healing in HUVEC at 12.5 uM after 18 to 24 hrs by phase contrast microscopic analysis; format: functional, cell-based; settings: Homo sapiens
Outline: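 HUVECs grown to a confluent monolayer in 12-well plates and serum-deprived overnight. Scratched with a p200 tip, washed with DPBS, then given complete EBM-2 with 12.5 μM bile acid or DMSO vehicle. Imaged from a marked reference point at 0 h and after 18–24 h (phase contrast, 10×); percentage of migrated cells versus control. Triplicate; Dunnett's test.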

HUVEC [2] = test: Antiangiogenic activity in HUVEC assessed as inhibition of endothelial tube formation at 25 uM after overnight incubation by inverted microscopic analysis; format: functional, cell-based; settings: Homo sapiens
Outline: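 HUVECs at passages 2–5 were seeded at 2 × 10^5 cells per well on a gelled basement membrane matrix, made as Matrigel mixed 1:1 with plain EBM-2. Bile acids were added at 12.5 and 25 μM, with DMSO as vehicle control, and cells were treated overnight. Bright-field images were taken at 10× from five fields per well. Nodes and tube lengths were quantified. Runs were in triplicate; statistics by one-way ANOVA (Dunnett).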

HUVEC [3] = test: Pro-angiogenic activity in HUVEC assessed as decrease in cell-to-cell contact at 12.5 uM after overnight incubation by FITC-conjugated phalloidin staining based confocal microscopic analysis; format: functional; settings: Homo sapiens
Outline: (§1)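 HUVECs grown to 70% confluency on coverslips and treated with bile acids overnight. Fixed in 4% paraformaldehyde for 5 min and blocked with 1% BSA/0.1% Triton X-100 for 2 h. Stained with anti-VE-cadherin (1:200, 4 °C overnight) plus Alexa-488 secondary, FITC-phalloidin (1:100) for F-actin, and DAPI. Confocal imaging; repeated twice.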

Danio rerio [4] = species on record: Danio rerio; test: Toxicity in zebrafish embryo assessed as reduction in embryo survival up to 50 uM; format: organism-based; settings: in vivo
HUVEC [5] = test: Induction of angiogenesis in HUVEC assessed as increase in number of nodes at 12.5 uM after overnight incubation by inverted microscopic analysis relative to control; format: functional, Homo sapiens
Outline: (§2)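 Wells coated with Matigel:plain EBM-2 (1:1). HUVECs added at 2 × 10⁵ cells/well with bile acid (12.5 or 25 μM) or vehicle and left overnight. Bright-field images at 10× from five fields per well; nodes and tube lengths counted. Triplicate, three independent experiments; one-way ANOVA with Dunnett's test.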

Danio rerio [6] = species on record: Danio rerio; test: Pro-angiogenic activity in Tg(fli:eGFP) zebrafish embryo assessed as increase in branching of sub-intestinal veins at 12.5 uM after 72 hrs post fertilization by fluorescence microscopic analysis; format: functional, organism-based
Outline: (§3)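 Tg(fli1:eGFP) embryos selected at 48 hpf, 20–25 per well, raised at 28.5 °C. Bile acids (DMSO stock, diluted in embryo water) given at 6.25, 12.5 or 25 μM; 0.1% DMSO as vehicle control. Solutions replaced with fresh water at 72 hpf, embryos anaesthetised with tricaine and sub-intestinal vessels imaged by fluorescence. Scored as percentage of embryos; two experiments, 50 embryos/group.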

HUVEC [7] = test: Decrease in MMP9 level in HUVEC at 12.5 uM after 24 hrs by ELISA; format: functional, cell-based; settings: Homo sapiens
Outline: (§4)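 HUVECs in 6-well plates treated with 12.5 μM bile acid or DMSO vehicle. Medium supernatant collected 12 and 24 h after treatment. MMP9 measured by ELISA with HRP read-out at 405 nm, concentration interpolated from an MMP9 standard curve. Experiments done in duplicate.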

HUVEC [8] = test: Induction of angiogenesis in HUVEC assessed as increase in tube formation at 12.5 uM after overnight incubation by inverted microscopic analysis; format: functional, cell-based; settings: Homo sapiens; outline: as §2
HUVEC [9] = test: Cytotoxicity against HUVEC assessed as reduction in cell viability at 6.25 to 100 uM after 24 hrs by MTT assay; format: cell-based; settings: human
Outline: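 HUVECs at passages 2–5 were seeded at 5 × 10^3 cells per well in complete EBM-2 and allowed to adhere for 24 h. They were serum-starved 4 h, then given serially diluted bile acids (100 to 6.25 μM) in complete medium for 24 h. MTT was added for 4 h at 37 °C. Formazan was dissolved in DMSO and absorbance read at 550 nm. Three independent experiments.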

Danio rerio [10] = species on record: Danio rerio; test: Pro-angiogenic activity in Tg(fli:eGFP) zebrafish embryo assessed as sub-intestinal vein baskets extending towards ventral side at 12.5 uM after 72 hrs post fertilization by fluorescence microscopic analysis; format: functional, organism-based; outline: as §3
HUVEC [11] = test: Pro-angiogenic activity in HUVEC assessed as stress fiber formation at 12.5 uM after overnight incubation by FITC-conjugated phalloidin staining based confocal microscopic analysis; format: functional, cell-based; settings: Homo sapiens; outline: as §1
HUVEC [12] = test: Cytotoxicity against HUVEC assessed as reduction in cell death up to 12.5 uM after 24 hrs by MTT assay; format: cell-based; settings: human
Outline: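 HUVECs (passages 2–5, complete EBM-2) seeded at 5 × 10³ cells/well and left 24 h to adhere. Serum-starved 4 h, then exposed to bile acids (serial dilutions, 100 to 6.25 μM) in complete medium for 24 h. MTT added for 4 h at 37 °C, formazan dissolved in DMSO, absorbance read at 550 nm. Run in triplicate; three independent experiments.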

HUVEC [13] = test: Pro-angiogenic activity in HUVEC assessed as decrease in VE-cadherin expression at 12.5 uM after overnight incubation by FITC-conjugated phalloidin staining based confocal microscopic analysis; format: functional, cell-based; settings: Homo sapiens; outline: as §1
Danio rerio [14] = species on record: Danio rerio; test: Pro-angiogenic activity in Tg(fli:eGFP) zebrafish embryo assessed as increase in sprouting of sub-intestinal veins at 12.5 uM after 72 hrs post fertilization by fluorescence microscopic analysis; format: functional, organism-based; outline: as §3
Danio rerio [15] = species on record: Danio rerio; test: Pro-angiogenic activity in Tg(fli:eGFP) zebrafish embryo at 6.25 uM after 72 hrs post fertilization by fluorescence microscopic analysis; format: functional, organism-based; outline: as §3
HUVEC [16] = test: Increase in VEGFR1 m-RNA expression in HUVEC at 12.5 uM after 12 to 24 hrs by RT-qPCR analysis; format: functional, cell-based; settings: Homo sapiens
Outline: (§5)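 HUVECs treated with 12.5 μM bile acid or DMSO for 12 and 24 h. Total RNA extracted and 1 μg reverse-transcribed. SYBR-green qPCR for VEGFR1/VEGFR2: 95 °C 10 min, then 40 cycles of 95 °C 5 s / 60 °C 30 s. ΔΔCT normalised to GAPDH and expressed as fold change over control; repeated twice.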

HUVEC [17] = test: Increase in MMP9 level in HUVEC at 12.5 uM after 24 hrs by ELISA; format: functional, cell-based; settings: Homo sapiens; outline: as §4
HUVEC [18] = test: Increase in VEGFR2 m-RNA expression in HUVEC at 12.5 uM after 12 to 24 hrs by RT-qPCR analysis; format: functional, cell-based; settings: Homo sapiens; outline: as §5
Danio rerio [19] = species on record: Danio rerio; test: Pro-angiogenic activity in Tg(fli:eGFP) zebrafish embryo assessed as increase in sprouting and branching of sub-intestinal vessels (after 72 hrs post fertilization by fluorescence microscopic analysis; format: functional, organism-based; outline: as §3
HUVEC [20] = test: Induction of angiogenesis in HUVEC assessed as increase in tube length at 12.5 uM after overnight incubation by inverted microscopic analysis; format: functional, cell-based; settings: Homo sapiens; outline: as §2
Danio rerio [21] = species on record: Danio rerio; test: Pro-angiogenic activity in Tg(fli:eGFP) zebrafish embryo assessed as arcades formation at 12.5 uM after 72 hrs post fertilization by fluorescence microscopic analysis; format: functional, organism-based; outline: as §3
Danio rerio [22] = species on record: Danio rerio; test: Antiangiogenic activity in Tg(fli:eGFP) zebrafish embryo assessed as effect on phynotypic changes after 72 hrs post fertilization by fluorescence microscopic analysis; format: functional, organism-based
Outline: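 Tg(fli1:eGFP) zebrafish embryos were selected at 48 hpf, 20–25 per well, and exposed to bile acids at 6.25, 12.5 and 25 μM in embryo water from DMSO stocks. Vehicle was 0.1% DMSO. At 72 hpf the solutions were replaced with fresh embryo water. Embryos were anesthetized with tricaine and imaged by stereo and fluorescence microscopy for sub-intestinal vessel sprouting and branching. Two experiments, 50 embryos per group.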

Compound: C[C@H](CCC(=O)O)[C@H]1CC[C@H]2[C@@H]3[C@H](O)C[C@@H]4C[C@H](O)CC[C@]4(C)[C@H]3CC[C@]12C [CHENODIOL]
- Activity (HUVEC [1]): Active
- Activity (HUVEC [2]): inactive
- Activity (HUVEC [3]): Active
- Activity (Danio rerio [4]): Non-Toxic
- Activity (HUVEC [5]): 150%
- Activity (Danio rerio [6]): Active
- Activity (HUVEC [7]): Active
- Activity (HUVEC [8]): Active
- Activity (HUVEC [9]): Non-Toxic
- Activity (Danio rerio [10]): Active
- Activity (HUVEC [11]): Active
- Activity (HUVEC [12]): Non-Toxic
- Activity (HUVEC [13]): Active
- Activity (Danio rerio [14]): Active
- Activity (Danio rerio [15]): Active
- Activity (HUVEC [16]): Active
- Activity (HUVEC [17]): Active
- Activity (HUVEC [18]): Active
- Activity (Danio rerio [19]): Dose-dependent effect
- Activity (HUVEC [20]): Active
- Activity (Danio rerio [21]): Active

Compound: O=c1cc(N2CCOCC2)oc2c(-c3ccccc3)cccc12
- Activity (Danio rerio [22]): Active

From ChEMBL document CHEMBL4257469, “Deciphering the role of hydrophobic and hydrophilic bile acids in angiogenesis using in vitro and in vivo model systems” (Medchemcomm, 2017)
